{"source": "PubChem BioAssay AID504383", "about": "(The Scripps Research Institute Molecular Screening Center, 2011)", "note": "In all, about 2,500 compounds went through this assay and about 1,200 (48%) were called active.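 How the source made its calls: active means mean activation above the low control average plus 3 SD, as set in the primary screen (cut at about 12% in these data); inactive means the rest.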 So high a share suggests a set chosen from earlier hits. Some of the results follow.", "data": [{"molecular_target": "Troponin I, cardiac muscle (Homo sapiens) + Troponin T, cardiac muscle (Homo sapiens) + Troponin C, slow skeletal and cardiac muscles (Homo sapiens) (UniProt P19429+P45379+P63316)", "assay": "calcium sensitizers of cardiac thin filaments – biochemical, IANBD-TnC fluorescence, triplicate, confirmation (AID 504383);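 further: 0% = DMSO at 0.472 mM calcium and 100% = DMSO at 2.9 mM calcium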", "details": "IANBD-labeled cardiac RTF, Ca2+ sensitivity fluorescence; at 7.2 µM; hits give high values; scaled from EC20 to saturating calcium; tested at EC20 calcium, 0.472 mM", "in_short": "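Test system: labelled regulated thin filament protein complex. Dosing: single nominal compound dose of 7.2 µM. Benchmarks: EC20 and EC100 calcium wells. Read-out basis: fluorescence gain scaled between EC20 and EC100 calcium controls. Probe or stimulus: submaximal calcium at 0.472 mM (EC20). Technique: fluorescence. Times: 15 min compound exposure, 25 °C.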", "values": [{"smiles": "CCN(CC)c1ccc(/C=C2/C(=O)c3ccc(C(=O)O)cc3C2=O)cc1", "activation": "21.9% (active)"}, {"smiles": "Cc1noc(/C=C/c2ccc(-c3ccccc3Cl)o2)c1[N+](=O)[O-]", "activation": "-1.31% (inactive)"}, {"smiles": "N#C/C(=C/c1ccc(N2CCCCC2)o1)C(=O)NCCc1c[nH]c2ccccc12", "activation": "40.9% (active)"}, {"smiles": "O=C(C1=NN(c2ccccc2)C2C(=O)N(c3cccc(Cl)c3)C(=O)C12)c1ccccc1", "note": "(stereo not given)", "activation": "35.7% (active)"}, {"smiles": "COC(=O)c1cc(-c2cccc(OC)c2)n[nH]1", "activation": "16.6% (active)"}, {"smiles": "Cc1ccccc1OCCC(=O)Nc1cc(S(=O)(=O)N2CCCCC2)ccc1N1CCN(C)CC1", "activation": "16.9% (active)"}, {"smiles": "O=C(Cc1ccccc1)Nc1cccc(-c2nc3ncccc3o2)c1", "activation": "15.3% (active)"}, {"smiles": "O=C(Cn1c(=O)oc2cc(S(=O)(=O)N3CCCC3)ccc21)N1CCc2ccccc2C1", "activation": "10.4% (inactive)"}, {"smiles": "CN(C)CCCN1C(=O)c2cccc3c([N+](=O)[O-])ccc(c23)C1=O", "activation": "38.5% (active)"}, {"smiles": "CCOc1ccc(N(C)c2ccc(/C=C3/SC(=S)NC3=O)cc2)cc1", "activation": "20.5% (active)"}, {"smiles": "CCN1CCN(Cc2c(O)ccc3c2O/C(=C\\C=C\\c2ccccc2OC)C3=O)CC1", "activation": "8.36% (inactive)"}, {"smiles": "O=C(CCSc1ccccc1)N1CCN(C(=O)c2ccco2)CC1", "activation": "135% (active)"}, {"smiles": "O=C(N/N=C/c1c(O)ccc2ccccc12)c1cccc(C(F)(F)F)c1", "activation": "164% (active)"}, {"smiles": "CN(Cc1ccccc1)C(=O)N1CCOCC1", "activation": "12.1% (active)"}, {"smiles": "Cc1ccc(C)c(S(=O)(=O)N2CCCC2CNC(=O)C(=O)NC2CC2)c1", "note": "(stereo not given)", "activation": "5.98% (inactive)"}, {"smiles": "CCN1/C(=C\\c2ccc3ccccc3[n+]2CC)Sc2cc(C)ccc21", "activation": "57.9% (active)"}, {"smiles": "Cc1ccc(/C=C2\\Oc3c(ccc(O)c3CN3CCN(C)CC3)C2=O)cc1", "activation": "1.83% (inactive)"}, {"smiles": "CCOc1ccc(C(=O)NCC(=O)N2CCC3CCCCC3C2)cc1OCC", "note": "(stereo not given)", "activation": "167% (active)"}, {"smiles": "Cc1cnc(C(=O)Nc2nnc(SCc3c(Cl)cccc3Cl)s2)cn1", "activation": "15% (active)"}, {"smiles": "C[C@H]1CCC(=O)N([C@H](CSc2ccc(Br)cc2)Cc2ccccc2)CC1", "activation": "6.56% (inactive)"}, {"smiles": "COc1cc(N2CCCC2)c(OC)cc1/C=C(/C#N)c1ccc(Br)cc1", "activation": "12.2% (active)"}, {"smiles": "O=c1oc2ccccc2cc1-c1nc(-c2cccs2)cs1", "activation": "7.53% (inactive)"}, {"smiles": "CN1CCS/C1=C/C=C1\\SC(=S)N(CC(=O)O)C1=O", "activation": "122% (active)"}, {"smiles": "Cc1[nH]c2ccccc2c1/C=C/c1cc[n+](C)cc1", "activation": "11.9% (active)"}, {"smiles": "C=CCn1c(O)c(CN2CCN(Cc3ccccc3)CC2)c(C)c(C#N)c1=O", "activation": "3.99% (inactive)"}, {"smiles": "COC1=C/C(=C/c2c(N)n3cc(C)sc3nc2=O)C=CC1=O", "activation": "4.28% (inactive)"}, {"smiles": "c1ccc(Nc2nc3ccccc3n3cnnc23)cc1", "activation": "10.4% (inactive)"}, {"smiles": "CCCCCCCC(=O)Nc1ccc(S(=O)(=O)Nc2nccs2)cc1", "activation": "39.1% (active)"}, {"smiles": "O=C(Cc1ccc(NC(=O)C2CCCN(C(=O)C3CCCCC3)C2)cc1)Nc1cccc(C(=O)N2CCCC2)c1", "note": "(stereo not given)", "activation": "13.2% (active)"}, {"smiles": "COC(=O)C1=NN(C(=O)c2ccc(Br)cc2)C(O)(C(C)(C)C)C1", "note": "(stereo not given)", "activation": "13.4% (active)"}, {"smiles": "CC1(C)CC(=O)C(C=Nc2cc(C(=O)c3ccccc3)ccc2N)=C(O)C1", "activation": "32% (active)"}, {"smiles": "CCSc1nnc(-c2sc3nnc(-c4ccccc4)c(-c4ccccc4)c3c2N)o1", "activation": "6.28% (inactive)"}, {"smiles": "O=c1cc(-c2ccccc2)oc2ccc(Br)cc12", "activation": "6.06% (inactive)"}, {"smiles": "CCOc1cc(N(CC)CC)ccc1/C=C(/C#N)c1nc2ccccc2[nH]1", "activation": "5.8% (inactive)"}, {"smiles": "O=C(CCC1CCCN(C(=O)c2ccncc2)C1)NCc1ccc(F)c(F)c1", "note": "(stereo not given)", "activation": "3.6% (inactive)"}, {"smiles": "COC(=O)CCC(=O)OC1(C)C(=O)C=C2C=C(C3CC3)N(c3cccc(C#N)c3)C=C2C1=O", "note": "(stereo not given)", "activation": "0.81% (inactive)"}, {"smiles": "O=C(CSCc1ccco1)NC1CCCC1", "activation": "13.6% (active)"}, {"smiles": "COc1cc2c3nnc(-c4ccc(F)cc4)c-3cn(Cc3cccc(C)c3)c2cc1OC", "activation": "11.1% (inactive)"}, {"smiles": "CCN(CC(=O)Nc1ccccc1C(F)(F)F)C(=O)c1ccc(-n2nc(C)c(CCC(=O)OC)c2C)cc1", "activation": "29.8% (active)"}, {"smiles": "CCOc1ccc2noc3c2c1C(=O)c1ccccc1-3", "activation": "3.61% (inactive)"}, {"smiles": "CC1CCCCC1NS(=O)(=O)CCNC(=O)c1ccccc1", "note": "(stereo not given)", "activation": "1.54% (inactive)"}, {"smiles": "O=C(NN1C(=O)c2ccccc2NC1c1ccco1)c1ccccc1", "note": "(stereo not given)", "activation": "3.92% (inactive)"}, {"smiles": "CC(C)(C)OC(=O)N1CC=C2C(C#N)=C(N)C(C#N)(C#N)C(c3cccs3)C2C1", "note": "(stereo not given)", "activation": "8.81% (inactive)"}, {"smiles": "CCCCc1ccc(NC(=O)c2cnccn2)cc1", "activation": "22.1% (active)"}, {"smiles": "CCNc1nc(SCC(N)=O)nc2sc3c(c12)CCN(C)C3", "activation": "6.59% (inactive)"}, {"smiles": "Oc1ccc(-c2c(C3=CCCCC3)sc3ccccc23)cc1", "activation": "125% (active)"}, {"smiles": "CC(=O)Oc1ccc2c(c1)Oc1cc(OC(C)=O)ccc1C21OC(=O)c2ccccc21", "activation": "49.7% (active)"}, {"smiles": "O=C(COC(=O)c1ccc(S(=O)(=O)N2CCCC2)cc1)NCc1ccco1", "activation": "11.6% (active)"}, {"smiles": "O=C([O-])c1ccccc1-[n+]1c(-c2ccccc2)cc(-c2ccccc2)cc1-c1ccccc1", "activation": "7.07% (inactive)"}, {"smiles": "CN1C(=O)c2cccc3c(N(C)C)ccc(c23)C1=O", "activation": "223% (active)"}, {"smiles": "COc1cccc(/C=C(/C#N)c2nc3ccccc3[nH]2)c1OC(C)C(=O)O", "note": "(stereo not given)", "activation": "5.66% (inactive)"}, {"smiles": "Cc1ccccc1C1CC(=O)Oc2cc(O)ccc21", "note": "(stereo not given)", "activation": "-1.84% (inactive)"}, {"smiles": "COc1cc(OC)c(C(=O)NC2CCCCCC2)cc1OC", "activation": "-0.45% (inactive)"}, {"smiles": "COc1ccc2ccccc2c1C(O)c1nccn1C", "note": "(stereo not given)", "activation": "58% (active)"}, {"smiles": "CSc1ccc(Cl)c(C(=O)NNC(=O)c2csc(N3CCOCC3)n2)c1", "activation": "9.67% (inactive)"}, {"smiles": "O=C(NC1CCCCC1)c1cccc2c1C(=O)c1ccc(N3CCCC3)cc1S2(=O)=O", "activation": "87.8% (active)"}, {"smiles": "O/C(=C\\c1nc2ccccc2[nH]1)c1cccs1", "activation": "2.34% (inactive)"}, {"smiles": "N#C/C(=C/c1ccc(N2CCCCCC2)o1)c1cccc(F)c1", "activation": "99.3% (active)"}, {"smiles": "COc1ccc(CNS(=O)(=O)c2cc(-c3cc(C)no3)ccc2OC)cc1OC", "activation": "24.2% (active)"}, {"smiles": "Cc1ccc(S(=O)(=O)Nc2ccccc2N(C)S(=O)(=O)c2ccc(C)cc2)cc1", "activation": "9.04% (inactive)"}]}]}
